# Source: PubChem (The Scripps Research Institute Molecular Screening Center)
# M4 antag: blocks acetylcholine activation of human M4 receptor | P08173 | CHO-hM4 cells, ACh EC80, Fluo-8 calcium fluorescence | inhibition, % at 3 µM | 360,000 compounds, 0.73% hits | AID 624125;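 active = inhibition above its plate's cutoff, the mean inhibition of sample wells plus 3 SD, cut at about 27% in these data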;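 note: 0% = acetylcholine EC80 with DMSO and 100% = DMSO without agonist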
# Target sequence (P08173 whole entry, looked up): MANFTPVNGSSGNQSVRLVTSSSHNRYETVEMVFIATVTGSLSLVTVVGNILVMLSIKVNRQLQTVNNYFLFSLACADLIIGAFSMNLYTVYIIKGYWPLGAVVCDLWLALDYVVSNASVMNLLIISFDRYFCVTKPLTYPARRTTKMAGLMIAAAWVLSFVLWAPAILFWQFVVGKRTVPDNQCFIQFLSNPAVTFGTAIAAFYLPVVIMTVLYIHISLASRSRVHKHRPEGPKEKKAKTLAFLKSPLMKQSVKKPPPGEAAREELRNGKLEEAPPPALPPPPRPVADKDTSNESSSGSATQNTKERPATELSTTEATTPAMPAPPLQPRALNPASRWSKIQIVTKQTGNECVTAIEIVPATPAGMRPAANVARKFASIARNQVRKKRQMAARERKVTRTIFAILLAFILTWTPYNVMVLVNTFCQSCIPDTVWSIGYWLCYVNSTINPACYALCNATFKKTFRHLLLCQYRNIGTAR
# M4 ag: agonists of human muscarinic M4 receptor (CHRM4). 360,000 compounds, 0.14% hits. P08173. activation, % at 3 µM. CHO-K1 hM4/Gqi5, Fluo-8 calcium fluorescence; vehicle 0%, full acetylcholine response 100%;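 active = activation above the run mean over all test wells plus 3 SD, cut at about 32% in these data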;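 note: peak over basal fluorescence ratio per well then scaled between controls; 0% = DMSO wells and 100% = acetylcholine at EC100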
# M5 PAM: CHRM5 positive allosteric modulation; P08912; CHO-K1 hM5, Fluo-8 calcium, ACh EC20 PAM; 0% = ACh EC20, 100% = ACh EC100; activation, % at 3 µM; 360,000 compounds, 0.3% hits;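 active = activation above the run cutoff, the mean activation of all test compounds plus 3 SD, cut at about 18% in these data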
#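 System: CHO-K1 cell line with stable human muscarinic M5 receptor expression | Also added: EC20 acetylcholine as agonist stimulus | Compound: One concentration, 3 µM final (nominal) | Timing: Fluo-8 loading 80 min at 37 °C plus 30 min room temperature | Measured by: Fluo-8 calcium dye fluorescence, kinetic read | Read-out basis: % activation, ACh-normalized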
# M5 ag: CHRM5 agonism in calcium assay; CHO-K1 hM5 cells, Fluo-8 calcium fluorescence; 0% DMSO wells, 100% maximal acetylcholine response; activation, % at 3 µM; 360,000 compounds, 0.19% hits; AID 624037;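 active = activation above the run's mean over test compounds plus 3 SD, cut at about 23% in these data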;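 note: signal is peak over basal fluorescence ratio across the kinetic read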
# M4 PAM: positive allosteric modulators of human muscarinic M4 receptor | CHO-K1 hM4/Gqi5, Fluo-8 calcium fluorescence, ACh EC20; 0% = ACh EC20, 100% = maximal ACh | activation, % at 3 µM | 360,000 compounds, 0.4% hits | AID 624126;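 active = activation above its plate's cutoff, the mean activation of sample wells plus 3 SD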
# CHRM5 antagonist: antagonists of human muscarinic M5 receptor (CHRM5); AID 624040; P08912; inhibition, % at 3 µM; CHO-hM5 cells, Fluo-8 calcium fluorescence, ACh EC80; 360,000 compounds, 0.59% hits;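 active = inhibition above a per-plate cutoff, the mean of that plate's test compounds plus 3 SD, cut at about 27% in these data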;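 note: 0% = acetylcholine EC80 with DMSO and 100% = DMSO without agonist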
# * = called active by the depositor. Only some compounds are listed: those with a hit (about 1.8% of all), similar ones and a draw of the others.
SMILES,M4 antag,M4 ag,M5 PAM,M5 ag,M4 PAM,CHRM5 antagonist
O=C(CCl)NC(Cc1ccccc1)C(=O)OCC(=O)c1ccc(-c2ccccc2)cc1 (stereo not given),27*,9,-35,-8,-11,14
O=C(NC(=S)N1CCCCC1CO)c1cccs1 (stereo not given),0,0,24*,-4,8,1
O=C(Cc1ccc(Cl)cc1)Nc1cccnc1,-8,1,1,1,28*,-7
CCCn1ncc(CN2CCCC(C(=O)c3cccc(OC(C)C)c3)C2)c1C (stereo not given),66*,1,-25,-19,-51,15
Cc1ccc(C)c(NC(=O)CN(C)C(=O)c2ccc(-c3cccc(C(F)(F)F)c3)o2)c1,-5,0,-5,1,4,0
c1coc(Cn2c(SCc3nc4ccccc4[nH]3)nnc2-c2cnccn2)c1,6,3,-6,1,-1,3
CC(OC(=O)c1cccc(S(=O)(=O)N2CCCC2)c1)C(=O)c1ccccc1 (stereo not given),-2,5,-11,-3,3,26
CN1CCN(C(=O)CCN2C(=O)c3ccccc3C2=O)CC1,2,0,2,3,4,6
CC(=O)c1cn(CCOc2cc(C)ccc2C)c2ccccc12,17,12,-23,0,-17,33*
Cc1ccc(C2N(c3ccccc3)C(=S)N3CCCN23)cc1 (stereo not given),48*,0,-29,-13,-14,10
Cc1sc2ncnc(N/N=C/c3ccc(O)cc3)c2c1C,-1,3,-2,2,19,-4
COc1cc(Cl)ccc1OCc1cc(C(=O)N2CCCC(OC)C2)no1 (stereo not given),6,3,-9,-6,-1,29*
COc1ccc(S(=O)(=O)N2CC3CCCN3c3cc(C(F)(F)F)ccc32)cc1 (stereo not given),2,0,-11,-9,-2,-2
CCOc1ccc(-n2nnc3c(=O)n(CC(=O)N4CCCc5ccccc54)cnc32)cc1,88*,0,-11,-1,-18,2
CCN(CC)C(=O)Cn1cc(C(=O)C(=O)N(C)C2CCN(C)CC2)c2ccccc21,-4,0,2,-4,17*,6
CSc1ccc(CN(C)C(=O)C(c2ccccc2)c2ccccc2)cc1,1,5,-3,-2,-11,3
Cc1ccc(NC(=O)Cn2cc(C=O)c3ccccc32)cc1,3,7,-14,-3,-7,26
Cc1ccc(NC(=S)NC(=O)c2ccc(-c3ccc(Cl)cc3)o2)c(O)c1,-4,0,-2,-1,11,-3
O=C(CSc1nc(-c2ccccc2)cc(=O)[nH]1)N1CCOCC1,-6,1,1,-4,7,40*
CN(C)c1cc[n+](Cc2c(Cl)cccc2Cl)cc1,61*,1,-20,-6,-34,55*
O=C(O)c1cc([N+](=O)[O-])cc2ccccc12,4,0,0,3,-1,2
COC(=O)c1ccc2c(c1)c(-c1ccccc1)c(-c1ccccc1)n2C,-11,-1,-5,1,0,4
O=c1cccc2n1Cc1cc3ccccc3nc1-2,2,3,0,4,26*,11
CC1=CC(C)(C)N(C(=O)CNC2CCCC2)c2cc(C)ccc21,49*,0,-31,-15,-27,37*
CCOC(=O)[C@]12CCC=C1N(Cc1ccc3c(c1)OCO3)C(=O)[C@H](CC(=O)N1CCSCC1)C2,-2,2,-7,1,-4,13
SMILES,M4 antag,M4 ag,M5 PAM,M5 ag,M4 PAM,CHRM5 antagonist
CCOC(=O)c1cc(C)n(CCc2ccccc2)c1C,-6,-2,6,-6,-2,-7
COc1ncnc2c1ncn2CCCNCc1ccc(C)o1,-4,0,-3,0,-4,1
CCn1ccnc1CN(C)C(=O)c1ccc(OC2CCN(CCc3ccccc3)CC2)cc1,43*,1,-16,-11,-12,47*
COC(=O)c1oc2ccc(Br)cc2c1NC(=O)CCCN1C(=O)c2ccccc2C1=O,98*,1,-23,-4,-17,29*
NC(=O)CCCn1c(C(=O)c2cc(Cl)c(N)c(Cl)c2)c2ccc(C(F)(F)F)cc2[n+]1[O-],-9,7,-2,3,9,12
CC1CCc2sc(C(=O)N3CCC(C(N)=O)CC3)cc2C1 (stereo not given),-2,0,-4,-3,5,6
CCCCN(C)C(=O)c1cccc(OC2CCN(CC(C)(C)C)CC2)c1,2,2,-5,-21,-3,2
COc1cccc(C(=O)NCCSCc2c(F)cccc2Cl)c1,-12,6,10,-13,-2,-3
CCN(CC)S(=O)(=O)c1ccc(Cl)c(C(=O)NCc2ccco2)c1,4,3,11,-4,10,-2
CC(C)Cn1c(=O)oc2ccccc21,-14,4,1,0,20*,-7
COc1ccc(OCCCC(=O)Nc2cc(Cl)ccc2-n2cncn2)cc1,-8,3,4,-1,11,5
O=C(CCCC(=O)N1CCCC1)N1CCCC1,-12,0,3,-4,6,-6
Cc1c(CCOC(=O)c2cc([N+](=O)[O-])cc([N+](=O)[O-])c2)sc[n+]1CC(=O)c1ccc(Br)cc1,29*,0,0,-11,-17,2
O=C1NCCN/C1=C\C(=O)c1ccc(Br)cc1,-1,3,11,5,-3,0
COc1ccc(Oc2c(C)oc3c(CN(C)C)c(O)ccc3c2=O)cc1,44*,1,-16,-8,-17,2
CCOC(=O)c1nn(-c2ccc(F)cc2)c(=O)cc1OCC(=O)Nc1cccc(C)c1,-26,-1,-5,5,24*,-5
Cc1ccccc1Sc1ccc(N)cn1,33*,4,-8,-3,-15,23
Cc1ccccc1-n1c(SCC(=O)c2c(N)n(C3CC3)c(=O)[nH]c2=O)nnc1N1CCOCC1,-11,3,9,1,12,-5
CC(OC(=O)CCN=C1NS(=O)(=O)c2ccccc21)C(=O)Nc1ccc(F)cc1Cl (stereo not given),-6,0,0,-2,-4,4
COc1ccc(C)cc1S(=O)(=O)N(CC(=O)O)c1ccccc1,-4,1,3,-1,-1,-4
COc1ccccc1C(CNC(=O)c1cccc(S(=O)(=O)NCc2ccccc2)c1)N(C)C (stereo not given),6,1,-33,-11,-6,39*
